# Source: ChEMBL document CHEMBL3124843, “Synthesis, cytostatic, antimicrobial, and anti-HCV activity of 6-substituted 7-(het)aryl-7-deazapurine ribonucleosides” (J Med Chem, 2014)
# Calls of active or inactive are those of the source. How the calls were made is not given here.
# Tests used:
# Escherichia coli [1] = assay: Antibacterial activity against Escherichia coli CCM 3954 after 24 hrs; format: functional, organism-based
# K562 [2] = assay: Cytostatic activity against paclitaxel-resistant human K562 cells after 72 hrs by MTT assay; format: functional, cell-based; settings: K562, 72 h
# How it was run: (§1)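 IC50 is the concentration that cuts cell growth by 50%, read by quantitative metabolic MTT staining after a 3-day treatment. The resistant sublines were made by raising the concentration of the cytotoxic drug step by step. CEM-DNR-bulk (daunorubicin-selected) stably overexpresses mrp-1. K562-TAX (paclitaxel-selected) expresses only mdr-1. HCT116p53−/− carries null p53 alleles. BJ and MRC-5 are nonmalignant fibroblasts.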
# Pichia kudriavzevii = assay: Antifungal activity against Candida crusei after 48 hrs; format: functional, organism-based
# HepG2 = assay: Antiproliferative activity against human HepG2 cells after 72 hrs by XTT assay; format: functional, cell-based; settings: HepG2, 72 h
# MRC5 = assay: Cytostatic activity against human MRC5 cells after 72 hrs by MTT assay; format: ADME, cell-based; settings: MRC5, 72 h; how it was run: as §1
# BJ = assay: Cytostatic activity against human BJ cells after 72 hrs by MTT assay; format: ADME, cell-based; how it was run: as §1
# HCT-116 [3] = assay: Cytostatic activity against p53-deficient human HCT116 cells after 72 hrs by MTT assay; format: functional, cell-based; settings: HCT-116, 72 h; how it was run: as §1
# Pseudomonas aeruginosa [4] = assay: Antibacterial activity against multi-resistant Pseudomonas aeruginosa A/16575 after 24 hrs; format: functional, organism-based
# [5] = Antiproliferative activity against human HeLaS3 cells after 72 hrs by XTT assay; format: functional, cell-based; settings: HeLa S3, 72 h
# How it was run: (§2)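 Antiproliferative test on HL-60 promyelocytic leukemia and HeLa S3 cervical carcinoma cells growing in liquid suspension.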
# Hepatitis C virus [6] = assay: Antiviral activity against Hepatitis C virus subtype 1b infected in human HuH7 cells; format: functional, organism-based, Hepacivirus hominis; settings: genotype 1b, Huh-7
# [7] = Cytotoxicity against human HuH7 cells infected with Hepatitis C virus subtype 1b; format: cell-based, Huh-7
# HL-60 = assay: Antiproliferative activity against human HL60 cells after 72 hrs by XTT assay; format: functional, cell-based; settings: HL-60, 72 h; how it was run: as §2
# Pseudomonas aeruginosa [8] = assay: Antibacterial activity against Pseudomonas aeruginosa CCM 3955 after 24 hrs; format: functional, organism-based
# K562 [9] = assay: Cytostatic activity against human K562 cells after 72 hrs by MTT assay; format: functional, cell-based; settings: K562, 72 h; how it was run: as §1
# Enterococcus faecalis = assay: Antibacterial activity against Enterococcus faecalis CCM 4224 after 24 hrs; format: functional, organism-based
# Staphylococcus aureus [10] = assay: Antibacterial activity against methicillin-resistant Staphylococcus aureus MRSA 4591 after 24 hrs; format: functional, organism-based
# HCT-116 [11] = assay: Cytostatic activity against human HCT116 cells after 72 hrs by MTT assay; format: functional, cell-based; settings: HCT-116, 72 h; how it was run: as §1
# Hepatitis C virus [12] = assay: Antiviral activity against Hepatitis C virus subtype 2a infected in human HuH7 cells; format: functional, organism-based, Hepacivirus hominis; settings: genotype 2a, Huh-7
# Candida albicans = assay: Antifungal activity against Candida albicans after 48 hrs; format: functional, organism-based
# Candida parapsilosis = assay: Antifungal activity against Candida parapsilosis after 48 hrs; format: functional, organism-based
# CCRF-CEM = assay: Cytostatic activity against human CCRF-CEM cells after 72 hrs by MTT assay; format: functional, cell-based; how it was run: as §1
# Staphylococcus aureus [13] = assay: Antibacterial activity against Staphylococcus aureus CCM 3953 after 24 hrs; format: functional, organism-based
# Escherichia coli [14] = assay: Antibacterial activity against multi-resistant Escherichia coli C/16702 after 24 hrs; format: functional, organism-based
# A549 = assay: Cytostatic activity against human A549 cells after 72 hrs by MTT assay; format: functional, cell-based; settings: A549, 72 h; how it was run: as §1
# [15] = Cytotoxicity against human HuH7 cells infected with Hepatitis C virus subtype 2a; format: cell-based, Huh-7
# [16] = tested on: Staphylococcus haemolyticus; assay: Antibacterial activity against methicillin-resistant Staphylococcus haemolyticus A/16568 after 24 hrs; format: functional, organism-based
# Candida tropicalis = assay: Antifungal activity against Candida tropicalis after 48 hrs; format: functional, organism-based
# [17] = Cytostatic activity against human CEM-DNR-bulk cells after 72 hrs by MTT assay; format: functional, cell-based; how it was run: as §1
SMILES,Activity (Escherichia coli [1]),IC50 (K562 [2]) [µM],Activity (Pichia kudriavzevii),IC50 (HepG2) [µM],IC50 (MRC5) [µM],IC50 (BJ) [µM],IC50 (HCT-116 [3]) [µM],Activity (Pseudomonas aeruginosa [4]),IC50 [5] [µM],EC50 (Hepatitis C virus [6]) [µM],CC50 [7] [µM],IC50 (HL-60) [µM],Activity (Pseudomonas aeruginosa [8]),IC50 (K562 [9]) [µM],Activity (Enterococcus faecalis),Activity (Staphylococcus aureus [10]),IC50 (HCT-116 [11]) [µM],EC50 (Hepatitis C virus [12]) [µM],Activity (Candida albicans),Activity (Candida parapsilosis),also measured
CSc1ncnc2c1c(-c1cc3ccccc3o1)cn2[C@@H]1O[C@H](CO)[C@@H](O)[C@H]1O,inactive,> 20,inactive,> 20,70.8,67.2,> 20,inactive,1.93,8.03,> 44,1.21,inactive,17.2,inactive,inactive,> 20,29.6,inactive,inactive,IC50 (CCRF-CEM): > 20 µM; Activity (Staphylococcus aureus [13]): inactive; Activity (Escherichia coli [14]): inactive; IC50 (A549): > 20 µM; CC50 [15]: > 44 µM; Activity [16]: inactive; Activity (Candida tropicalis): inactive; IC50 [17]: > 20 µM
CNc1ncnc2c1ccn2[C@@H]1O[C@H](CO)[C@@H](O)[C@H]1O,inactive,0.92,inactive,> 20,97.8,91.4,> 20,inactive,> 20,0.82,> 44,12.8,inactive,> 20,inactive,inactive,> 20,> 44,inactive,inactive,IC50 (CCRF-CEM): > 20 µM; Activity (Staphylococcus aureus [13]): inactive; Activity (Escherichia coli [14]): inactive; IC50 (A549): > 20 µM; CC50 [15]: > 44 µM; Activity [16]: inactive; Activity (Candida tropicalis): inactive; IC50 [17]: 4.89 µM
CSc1ncnc2c1c(I)cn2[C@@H]1O[C@H](CO)[C@@H](O)[C@H]1O,inactive,7.73,inactive,> 20,> 100,86.1,> 20,inactive,0.25,19.2,> 44,0.05,inactive,10.5,inactive,inactive,> 20,> 44,inactive,inactive,IC50 (CCRF-CEM): > 20 µM; Activity (Staphylococcus aureus [13]): inactive; Activity (Escherichia coli [14]): inactive; IC50 (A549): > 20 µM; CC50 [15]: > 44 µM; Activity [16]: inactive; Activity (Candida tropicalis): inactive; IC50 [17]: > 20 µM
CN(C)c1ncnc2c1c(-c1ccoc1)cn2[C@@H]1O[C@H](CO)[C@@H](O)[C@H]1O,inactive,14.9,inactive,12.5,> 100,99.2,> 20,inactive,9.06,7.88,> 44,1.16,inactive,1.54,inactive,inactive,> 20,> 44,inactive,inactive,IC50 (CCRF-CEM): 13.3 µM; Activity (Staphylococcus aureus [13]): inactive; Activity (Escherichia coli [14]): inactive; IC50 (A549): > 20 µM; CC50 [15]: > 44 µM; Activity [16]: inactive; Activity (Candida tropicalis): inactive; IC50 [17]: > 20 µM
